Our source for the IC50 values is ChEMBL document CHEMBL1926632, “Cytotoxic triterpenoid saponins from Lysimachia clethroides” (J Nat Prod, 2011).

Structures are written as SMILES.

Holding throughout (assay type): functional, cell-based
One experiment deals with A549. Put plainly: Cytotoxicity against human A549 cells by MTT assay. In a few lines:
(§1)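 MTT read-out following a previously published method. Cell origins: HT-29 colon cancer, HePG2 hepatoma, BGC-823 gastric cancer, A549 lung epithelial, A375 amelanotic melanoma, all human. Paclitaxel served as positive control in the same panel.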
(In general: Tetrazolium dyes change colour on reduction, which living cells bring about.)

Another experiment deals with A-375. The experiment can be described thus: Cytotoxicity against human A375 cells by MTT assay. An outline of the steps:
as §1

A further experiment has as its system HepG2. The experiment can be described thus: Cytotoxicity against human HepG2 cells by MTT assay. An outline of the steps: as §1
Another experiment concerns HT-29. Put plainly: Cytotoxicity against human HT-29 cells by MTT assay. An outline of the steps:
as §1

For another experiment, the system named is BGC-823. Put plainly: Cytotoxicity against human BGC823 cells by MTT assay. An outline of the steps: as §1

Take `CC1(C)CC[C@]23CO[C@@]4(CC[C@@H]5[C@@]6(C)CC[C@H](O[C@@H]7OC[C@H](O[C@@H]8O[C@H](CO)[C@@H](O)[C@H](O)[C@H]8O[C@@H]8OC[C@@H](O)[C@H](O)[C@H]8O)[C@H](O)[C@H]7O[C@@H]7O[C@H](CO)[C@@H](O)[C@H](O)[C@H]7O)C(C)(C)[C@@H]6CC[C@@]5(C)[C@]4(C)CC2=O)[C@@H]3C1` [CLETHROIDOSIDE D]: the IC50 turned out to be 2360 nM in the experiment on A549; 1910 nM in the experiment with A-375; 1730 nM with HepG2; 1980 nM in the experiment with HT-29; 1360 nM in the experiment on BGC-823.
In the same order, the values of `CC(=O)O[C@H]1[C@H](OC(C)=O)[C@]23CO[C@@]4(CC[C@@H]5[C@@]6(C)CC[C@H](O[C@@H]7OC[C@H](O[C@@H]8O[C@H](CO)[C@@H](O)[C@H](O)[C@H]8O[C@@H]8OC[C@@H](O)[C@H](O)[C@H]8O)[C@H](O)[C@H]7O[C@@H]7O[C@H](CO)[C@@H](O)[C@H](O)[C@H]7O)C(C)(C)[C@@H]6CC[C@@]5(C)[C@]4(C)C[C@H]2O)[C@@H]3CC1(C)C` [CLETHROIDOSIDE F] are 2280 nM, 2190 nM, 1260 nM, 2040 nM and 1950 nM.
In the same order, the values of `CC1(C)[C@@H](O[C@@H]2OC[C@H](O[C@@H]3O[C@H](CO)[C@@H](O)[C@H](O)[C@H]3O)[C@H](O)[C@H]2O[C@@H]2O[C@H](CO)[C@@H](O)[C@H](O)[C@H]2O)CC[C@]2(C)[C@H]3CC[C@]45OC[C@@]6(CC[C@](C)(CO)C[C@H]64)[C@H](O)C[C@@]5(C)[C@]3(C)CC[C@@H]12` [ARDISIANOSIDE E] are 2470 nM, 1710 nM, 750 nM, 1810 nM and 1140 nM.
In the case of `C[C@@H]1O[C@@H](O[C@H]2[C@H](O[C@H]3CO[C@@H](O[C@H]4CC[C@]5(C)[C@H]6CC[C@]78OC[C@@]9(CCC(C)(C)C[C@H]97)C(=O)C[C@@]8(C)[C@]6(C)CC[C@H]5C4(C)C)[C@H](O[C@@H]4O[C@H](CO)[C@@H](O)[C@H](O)[C@H]4O)[C@H]3O)O[C@H](CO)[C@@H](O)[C@@H]2O)[C@H](O)[C@H](O)[C@H]1O` [CLETHROIDOSIDE C], the concentration for half-maximal inhibition (IC50) in the experiment with A549 came out at 2620 nM; with A-375 it was 1140 nM; in the experiment on HepG2, 1480 nM; in the experiment with HT-29, 1990 nM; in the experiment on BGC-823 it was 1930 nM.
With `CC(=O)O[C@H]1C(=O)[C@@]2(C)[C@H]([C@H](OC(=O)c3ccccc3)[C@]3(O)C[C@H](OC(=O)[C@H](O)[C@@H](NC(=O)c4ccccc4)c4ccccc4)C(C)=C1C3(C)C)[C@]1(OC(C)=O)CO[C@@H]1C[C@@H]2O` [PACLITAXEL], the IC50 was 44.9 nM with A549, 4.9 nM with A-375, 4.4 nM in the experiment with HepG2 and 3.94 nM with HT-29.
As to `C[C@@H]1O[C@@H](O[C@H]2[C@H](O[C@H]3CO[C@@H](O[C@H]4CC[C@]5(C)[C@H]6CC[C@]78OC[C@@]9(CCC(C)(C)C[C@H]97)[C@H](O)C[C@@]8(C)[C@]6(C)CC[C@H]5C4(C)C)[C@H](O[C@@H]4O[C@H](CO)[C@@H](O)[C@H](O)[C@H]4O)[C@H]3O)O[C@H](CO)[C@@H](O)[C@@H]2O)[C@H](O)[C@H](O)[C@H]1O`, the half-inhibitory concentration (IC50) in the experiment with A549 is 1950 nM; in the experiment on A-375, 2130 nM; with HepG2, 990 nM; in the experiment with HT-29, 1960 nM; in the experiment with BGC-823, 2070 nM.
As for `CC(=O)OC[C@H]1O[C@@H](O[C@H]2[C@H](O[C@H]3CC[C@]4(C)[C@H]5CC[C@]67OC[C@@]8(CCC(C)(C)C[C@H]86)[C@H](O)C[C@@]7(C)[C@]5(C)CC[C@H]4C3(C)C)OC[C@H](O[C@@H]3O[C@H](CO)[C@@H](O)[C@H](O)[C@H]3O[C@@H]3O[C@@H](C)[C@H](O)[C@@H](O)[C@H]3O)[C@@H]2O)[C@H](O)[C@@H](O)[C@@H]1O` [CLETHROIDOSIDE E], the concentration for half-maximal inhibition (IC50) was above 10000 nM with A549; above 10000 nM in the experiment with A-375; 6260 nM in the experiment on HepG2; 1400 nM in the experiment with HT-29; 8050 nM in the experiment with BGC-823.
For the compound `CC1(C)CC[C@]23CO[C@@]4(CC[C@@H]5[C@@]6(C)CC[C@H](O[C@@H]7OC[C@H](O[C@@H]8O[C@H](CO)[C@@H](O)[C@H](O)[C@H]8O[C@@H]8OC[C@@H](O)[C@H](O)[C@H]8O)[C@H](O)[C@H]7O[C@@H]7O[C@H](CO)[C@@H](O)[C@H](O)[C@H]7O)C(C)(C)[C@@H]6CC[C@@]5(C)[C@]4(C)C[C@H]2O)[C@@H]3C1` [LYSIKOKIANOSIDE 1], the half-inhibitory concentration (IC50) in the experiment with A549 is 1910 nM; in the experiment with A-375, 1940 nM; with HepG2, 1000 nM; in the experiment with HT-29 it was 1960 nM; in the experiment on BGC-823, 1750 nM.

For orientation: IC50 means the concentration needed to halve the response being measured. A lower IC50 goes with inhibition by little substance.
